Source: ChEMBL document CHEMBL3763019, “Discovery of benzenesulfonamide derivatives as potent PI3K/mTOR dual inhibitors with in vivo efficacies against hepatocellular carcinoma” (Bioorg Med Chem, 2016)

Key:
[1] = system: MDA-MB-231; experiment: Cytotoxicity against human MDA-MB-231 cells after 72 hrs by MTT assay; assay type: functional, cell-based; conditions: MDA-MB-231, 72 h
Outline: (§1)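 Log-phase cells at 40,000–50,000 cells/mL in DMEM with 10% FBS and antibiotics were seeded and cultured overnight at 37 °C, 5% CO₂. Compounds were diluted in DMSO/PBS from 10^-4 to 10^-9 M and applied for 72 h. MTT (5 mg/mL stock) was then added for 4 h and absorbance read at 570 nm. IC50 came from nonlinear regression on triplicate wells, averaged.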

[2] = system: A549; experiment: Cytotoxicity against human A549 cells after 72 hrs by MTT assay; assay type: functional, cell-based; conditions: A549, 72 h; outline: as §1
[3] = target: Phosphatidylinositol 4,5-bisphosphate 3-kinase catalytic subunit alpha isoform (Homo sapiens, UniProt P42336); experiment: Inhibition of PI3K-alpha (unknown origin) using PIP2 as substrate incubated for 1 hr by Kinase-Glo luminescent kinase assay
Chain of Phosphatidylinositol 4,5-bisphosphate 3-kinase catalytic subunit alpha isoform (P42336 whole entry, canonical isoform): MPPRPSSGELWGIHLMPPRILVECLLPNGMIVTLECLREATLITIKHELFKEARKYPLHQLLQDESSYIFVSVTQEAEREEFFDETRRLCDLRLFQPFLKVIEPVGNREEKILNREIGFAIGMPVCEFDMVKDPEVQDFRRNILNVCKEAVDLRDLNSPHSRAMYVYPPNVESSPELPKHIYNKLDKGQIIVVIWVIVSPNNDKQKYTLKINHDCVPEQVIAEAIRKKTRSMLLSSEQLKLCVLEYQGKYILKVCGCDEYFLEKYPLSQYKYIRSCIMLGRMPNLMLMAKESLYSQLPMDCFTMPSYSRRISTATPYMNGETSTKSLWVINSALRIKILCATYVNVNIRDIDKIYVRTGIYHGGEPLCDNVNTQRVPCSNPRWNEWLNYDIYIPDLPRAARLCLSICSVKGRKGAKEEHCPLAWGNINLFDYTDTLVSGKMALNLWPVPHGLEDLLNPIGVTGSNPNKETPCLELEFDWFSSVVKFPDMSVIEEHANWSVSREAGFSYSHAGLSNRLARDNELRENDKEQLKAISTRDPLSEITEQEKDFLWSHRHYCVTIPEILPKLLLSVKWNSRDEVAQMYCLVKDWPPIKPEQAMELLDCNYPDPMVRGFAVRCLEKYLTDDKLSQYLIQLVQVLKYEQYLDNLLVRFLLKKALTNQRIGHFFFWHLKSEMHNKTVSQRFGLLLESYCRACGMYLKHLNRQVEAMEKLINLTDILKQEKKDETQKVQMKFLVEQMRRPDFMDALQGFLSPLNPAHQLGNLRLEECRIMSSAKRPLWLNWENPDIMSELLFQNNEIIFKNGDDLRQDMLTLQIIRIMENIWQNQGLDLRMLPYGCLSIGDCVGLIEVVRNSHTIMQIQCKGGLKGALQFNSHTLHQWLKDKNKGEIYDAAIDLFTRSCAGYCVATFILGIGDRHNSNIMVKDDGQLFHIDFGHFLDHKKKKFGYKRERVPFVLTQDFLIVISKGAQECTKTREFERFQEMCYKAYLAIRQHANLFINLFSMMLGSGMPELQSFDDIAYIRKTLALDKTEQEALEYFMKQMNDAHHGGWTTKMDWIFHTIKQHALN

[4] = target: T1, Phosphatidylinositol 4,5-bisphosphate 3-kinase catalytic subunit delta isoform (Homo sapiens) (UniProt O00329); experiment: Inhibition of PI3K-delta (unknown origin) using PIP2 as substrate at 10 nM incubated for 1 hr by Kinase-Glo luminescent kinase assay
T1 sequence (whole entry): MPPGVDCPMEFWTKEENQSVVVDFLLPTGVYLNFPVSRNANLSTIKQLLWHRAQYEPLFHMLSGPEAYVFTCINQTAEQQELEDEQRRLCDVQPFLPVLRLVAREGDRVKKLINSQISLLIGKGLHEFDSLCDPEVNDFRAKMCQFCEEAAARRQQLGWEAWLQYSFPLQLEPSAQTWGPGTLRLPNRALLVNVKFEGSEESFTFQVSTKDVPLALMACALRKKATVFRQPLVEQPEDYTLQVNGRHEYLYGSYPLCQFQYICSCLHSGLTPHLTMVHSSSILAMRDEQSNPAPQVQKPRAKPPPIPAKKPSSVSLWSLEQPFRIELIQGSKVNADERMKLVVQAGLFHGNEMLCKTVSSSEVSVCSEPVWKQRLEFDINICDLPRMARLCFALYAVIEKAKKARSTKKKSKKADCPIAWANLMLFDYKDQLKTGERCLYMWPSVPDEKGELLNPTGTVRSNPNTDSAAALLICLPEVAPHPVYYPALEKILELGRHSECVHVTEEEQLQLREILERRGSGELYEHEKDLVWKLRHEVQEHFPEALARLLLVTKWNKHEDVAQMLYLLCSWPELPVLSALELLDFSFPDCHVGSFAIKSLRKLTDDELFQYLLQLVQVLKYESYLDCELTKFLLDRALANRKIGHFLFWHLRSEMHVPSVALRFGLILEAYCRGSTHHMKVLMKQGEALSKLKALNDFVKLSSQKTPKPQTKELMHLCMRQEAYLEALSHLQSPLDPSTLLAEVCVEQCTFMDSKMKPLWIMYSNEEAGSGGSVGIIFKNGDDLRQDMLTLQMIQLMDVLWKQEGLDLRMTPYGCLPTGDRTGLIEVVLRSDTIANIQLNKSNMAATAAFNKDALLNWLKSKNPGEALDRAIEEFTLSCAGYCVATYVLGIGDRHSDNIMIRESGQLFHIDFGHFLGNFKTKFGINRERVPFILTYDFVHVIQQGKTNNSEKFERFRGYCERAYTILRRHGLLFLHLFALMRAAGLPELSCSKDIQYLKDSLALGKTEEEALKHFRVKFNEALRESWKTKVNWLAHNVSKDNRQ
Outline: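 Final PIP2 was 50 µM and ATP 25 µM; PI3Kδ was 1.65 nM. Reactions ran 1 h at room temperature, then Kinase-Glo was added for 15 min before reading luminescence. Percent inhibition was derived from RLU. Dose-response used ten 3-fold dilutions (top 100 or 500 nM) in duplicate.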

[5] = target: T2, Phosphatidylinositol 4,5-bisphosphate 3-kinase catalytic subunit beta isoform (Homo sapiens, UniProt P42338); experiment: Inhibition of PI3K-beta (unknown origin) at 10 nM after 40 mins by ADP-Glo luminescent kinase assay
Outline: (§2)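 Final enzyme was PI3Kβ 4.8 nM and PI3Kγ 7.6 nM. ADP-Glo reagent stopped the reaction (40 min), then detection reagent was added (60 min) and luminescence read. Percent inhibition was derived from RLU.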
Target sequence in this assay (P42338 whole entry, looked up, canonical isoform): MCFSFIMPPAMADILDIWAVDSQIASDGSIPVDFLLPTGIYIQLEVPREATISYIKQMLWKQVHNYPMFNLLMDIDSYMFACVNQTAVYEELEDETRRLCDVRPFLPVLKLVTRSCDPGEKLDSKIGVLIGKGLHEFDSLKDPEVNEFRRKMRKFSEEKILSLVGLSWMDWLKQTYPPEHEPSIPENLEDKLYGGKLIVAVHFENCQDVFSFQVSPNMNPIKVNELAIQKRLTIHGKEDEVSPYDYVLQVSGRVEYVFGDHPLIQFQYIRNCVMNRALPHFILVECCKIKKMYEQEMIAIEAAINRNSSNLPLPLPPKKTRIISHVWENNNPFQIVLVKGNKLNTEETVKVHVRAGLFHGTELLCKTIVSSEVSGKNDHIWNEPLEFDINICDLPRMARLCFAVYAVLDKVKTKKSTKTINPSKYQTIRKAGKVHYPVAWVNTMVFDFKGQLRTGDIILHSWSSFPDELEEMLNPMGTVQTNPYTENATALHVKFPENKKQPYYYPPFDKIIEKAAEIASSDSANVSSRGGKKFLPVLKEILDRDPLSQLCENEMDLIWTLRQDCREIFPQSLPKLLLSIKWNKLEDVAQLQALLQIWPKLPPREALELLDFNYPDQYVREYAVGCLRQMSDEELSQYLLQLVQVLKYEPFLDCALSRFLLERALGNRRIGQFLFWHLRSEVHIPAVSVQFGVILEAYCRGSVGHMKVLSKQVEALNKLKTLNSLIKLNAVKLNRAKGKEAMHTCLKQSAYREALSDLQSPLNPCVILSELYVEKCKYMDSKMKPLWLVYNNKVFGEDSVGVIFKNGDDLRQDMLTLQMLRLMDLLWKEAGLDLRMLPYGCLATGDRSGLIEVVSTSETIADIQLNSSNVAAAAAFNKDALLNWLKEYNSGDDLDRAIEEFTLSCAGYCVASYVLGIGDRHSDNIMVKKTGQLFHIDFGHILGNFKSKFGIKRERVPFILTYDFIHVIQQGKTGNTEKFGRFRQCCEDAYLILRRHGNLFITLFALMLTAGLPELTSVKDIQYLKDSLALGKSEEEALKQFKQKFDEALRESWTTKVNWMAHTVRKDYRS

[6] = target: T3, Phosphatidylinositol 4,5-bisphosphate 3-kinase catalytic subunit gamma isoform (Homo sapiens, UniProt P48736); experiment: Inhibition of PI3K-gamma (unknown origin) at 10 nM after 40 mins by ADP-Glo luminescent kinase assay; outline: as §2
Target sequence in this assay (P48736 whole entry, looked up, canonical isoform): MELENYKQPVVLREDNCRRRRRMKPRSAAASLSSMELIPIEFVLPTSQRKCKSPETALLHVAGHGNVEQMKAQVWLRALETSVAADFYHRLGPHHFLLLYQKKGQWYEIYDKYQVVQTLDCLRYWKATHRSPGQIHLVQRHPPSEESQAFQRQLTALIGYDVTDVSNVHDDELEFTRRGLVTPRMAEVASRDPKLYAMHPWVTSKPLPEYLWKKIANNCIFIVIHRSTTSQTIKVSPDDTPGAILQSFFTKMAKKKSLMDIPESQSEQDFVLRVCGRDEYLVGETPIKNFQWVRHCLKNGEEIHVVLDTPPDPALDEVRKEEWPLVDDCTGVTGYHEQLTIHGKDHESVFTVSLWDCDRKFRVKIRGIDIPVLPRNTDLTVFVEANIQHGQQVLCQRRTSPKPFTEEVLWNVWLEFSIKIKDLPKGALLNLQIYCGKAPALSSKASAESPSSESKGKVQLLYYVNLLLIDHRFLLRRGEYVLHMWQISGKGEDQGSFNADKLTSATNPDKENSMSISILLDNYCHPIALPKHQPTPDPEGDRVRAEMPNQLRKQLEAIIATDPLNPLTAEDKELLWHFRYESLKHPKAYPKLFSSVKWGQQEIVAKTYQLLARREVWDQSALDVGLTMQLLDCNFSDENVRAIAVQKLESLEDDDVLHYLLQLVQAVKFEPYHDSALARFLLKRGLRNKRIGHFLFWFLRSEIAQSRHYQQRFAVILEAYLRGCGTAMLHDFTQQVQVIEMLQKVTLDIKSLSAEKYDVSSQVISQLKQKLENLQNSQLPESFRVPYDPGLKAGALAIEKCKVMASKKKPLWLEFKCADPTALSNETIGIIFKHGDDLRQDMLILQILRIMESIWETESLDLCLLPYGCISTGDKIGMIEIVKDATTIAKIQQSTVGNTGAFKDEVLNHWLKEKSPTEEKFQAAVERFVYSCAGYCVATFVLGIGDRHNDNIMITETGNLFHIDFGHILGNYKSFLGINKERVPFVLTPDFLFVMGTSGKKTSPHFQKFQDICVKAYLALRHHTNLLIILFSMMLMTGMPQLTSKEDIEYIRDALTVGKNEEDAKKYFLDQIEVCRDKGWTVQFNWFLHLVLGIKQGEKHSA

[7] = Cytotoxicity against human HCT116 cells after 72 hrs by MTT assay; assay type: functional, cell-based; conditions: HCT-116, 72 h; outline: as §1
[8] = Cytotoxicity against human Bel7404 cells after 72 hrs by MTT assay; assay type: functional, cell-based; conditions: BEL-7404, 72 h; outline: as §1
[9] = Half life in rat liver microsomes; assay type: ADME
[10] = Antitumor activity against human Bel7404 cells xenografted in BALB/c nude mouse assessed as reduction in tumor volume at 50 mg/kg, po qd for 14 consecutive days relative to control; assay type: functional, BEL-7404; parameters: scale not given: the % may be the effect or the level left
Outline: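 Male BALB/c nude mice carried implanted BEL-7404 tumours and were randomized once tumours reached 100–300 mm³ (about 12 days); there were 6 per treated group and 8 controls. Drug in 5% polysorbate 80/water was given orally once daily for 14 days from day 13. Tumour volume (1/2·a·b·b) and body weight were tracked, with sacrifice on day 29. The read-out was relative tumour volume versus vehicle, reported as mean SE.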

[11] = target: T3, Phosphatidylinositol 4,5-bisphosphate 3-kinase catalytic subunit gamma isoform; experiment: Inhibition of PI3K-gamma (unknown origin) after 40 mins by ADP-Glo luminescent kinase assay; outline: as §2
Target sequence in this assay (P48736 whole entry, canonical isoform): as the sequence (P48736 whole entry, looked up, canonical isoform) above

[12] = target: T2, Phosphatidylinositol 4,5-bisphosphate 3-kinase catalytic subunit beta isoform; experiment: Inhibition of PI3K-beta (unknown origin) after 40 mins by ADP-Glo luminescent kinase assay
Outline: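 ADP-Glo reagent stopped the reaction (40 min), then detection reagent was added (60 min) and luminescence read. Percent inhibition was derived from RLU.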
Target sequence in this assay (P42338 whole entry, canonical isoform): as the sequence (P42338 whole entry, looked up, canonical isoform) above

[13] = target: Phosphatidylinositol 4,5-bisphosphate 3-kinase catalytic subunit delta isoform (Homo sapiens, UniProt O00329); experiment: Inhibition of PI3K-delta (unknown origin) using PIP2 as substrate incubated for 1 hr by Kinase-Glo luminescent kinase assay
[14] = target: Serine/threonine-protein kinase mTOR (Homo sapiens, UniProt P42345); experiment: Inhibition of mTOR kinase (unknown origin) assessed as suppression of ULight-4E-BP1 substrate phosphorylation incubated for 1 hr by lance ultra assay

Compound	IC50 [1]	IC50 [2]	IC50 [3]	inhibition [4]	inhibition [5]	inhibition [6]	IC50 [7]	IC50 [8]	half-life [9]	Activity [10]	IC50 [11]	IC50 [12]	IC50 [13]	IC50 [14]
CCN(CC)CC#Cc1ccnc2ccc(-c3cnc(OC)c(NS(=O)(=O)c4ccc(F)cc4F)c3)cc12	2680 nM	2430 nM	33 nM	1.2%	21%	68%	2270 nM	300 nM	–	–	–	–	–	–
COc1ncc(-c2ccc3nccc(C#CCN4CCCCC4C)c3c2)cc1NS(=O)(=O)c1ccc(F)cc1F (centres undefined)	4730 nM	1350 nM	61 nM	4.6%	11%	59%	4520 nM	1140 nM	–	–	–	–	–	–
COc1ncc(-c2ccc3nccc(C#CCN4CCOCC4)c3c2)cc1NS(=O)(=O)c1ccc(F)cc1F	1990 nM	240 nM	2.1 nM	35%	70%	96%	510 nM	40 nM	36.9 min	–	–	–	–	–
COc1ncc(-c2ccc3nccc(C#CCN(C)CCO)c3c2)cc1NS(=O)(=O)c1ccc(F)cc1F	2800 nM	1010 nM	3.9 nM	16%	57%	90%	1150 nM	80 nM	28.4 min	–	–	–	–	–
CNC(=O)c1cc(Oc2ccc(NC(=O)Nc3ccc(Cl)c(C(F)(F)F)c3)cc2)ccn1 [SORAFENIB]	–	–	–	–	–	–	–	–	–	44%	–	–	–	–
COc1ncc(-c2ccc3nccc(C#CCN(C)C)c3c2)cc1NS(=O)(=O)c1ccc(F)cc1F	1670 nM	110 nM	3.7 nM	6.1%	41%	81%	1080 nM	230 nM	18.8 min	–	–	–	–	–
CCOC(=O)N1CCN(CC#Cc2ccnc3ccc(-c4cnc(OC)c(NS(=O)(=O)c5ccc(F)cc5F)c4)cc23)CC1	3810 nM	110 nM	5.5 nM	20.7%	30%	82%	1390 nM	480 nM	46.5 min	–	4 nM	23 nM	19 nM	9.9 nM
COc1ncc(-c2ccc3nccc(-c4ccnnc4)c3c2)cc1NS(=O)(=O)c1ccc(F)cc1F [OMIPALISIB]	130 nM	600 nM	–	–	–	–	10 nM	10 nM	–	–	0.6 nM	–	–	–
COc1ncc(-c2ccc3nccc(C#CCN4CCCCC4)c3c2)cc1NS(=O)(=O)c1ccc(F)cc1F	10300 nM	1810 nM	37 nM	3%	1.4%	55%	3610 nM	2300 nM	–	–	–	–	–	–
COc1ncc(-c2ccc3nccc(C#CCN(C4CCCCC4)C4CCCCC4)c3c2)cc1NS(=O)(=O)c1ccc(F)cc1F	27700 nM	12000 nM	> 100 nM	3.2%	13%	10%	11700 nM	6100 nM	–	–	–	–	–	–
COc1ncc(-c2ccc3nccc(C#CCN(C)C)c3c2)cc1NS(=O)(=O)c1ccc(F)cc1	2080 nM	970 nM	32 nM	10%	17%	70%	1340 nM	1160 nM	–	–	–	–	–	–
COc1ncc(-c2ccc3nccc(C#CCN4CCC(C)CC4)c3c2)cc1NS(=O)(=O)c1ccc(F)cc1F	7990 nM	2900 nM	70 nM	7.7%	5.8%	49%	4020 nM	1550 nM	–	–	–	–	–	–
